In the library only some 3.1% were active in any assay of this set; here they are far more common.
Lipid droplet: modulators of hepatic lipid droplet formation. 0.4% of 240,000 active. AML12 mouse hepatocytes, oleate lipid droplets, BODIPY imaging. AID 1656. inhibition, % at 6.5 µM;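 active = lipid droplet intensity inhibited by at least 50%, with more than 500 cells counted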
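Assay system: AML12 hepatocytes (mouse) / Also added: 100 µM oleic acid challenge / Times: overnight treatment with compound plus oleate / Detection: high-content imaging of BODIPY-stained droplets and DAPI nuclei / Evaluation: % inhibition of lipid droplet signal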
MPTP inh: permeability transition pore inhibition; isolated mouse mitochondria, Ca2+ swelling absorbance, 30 min; inhibition, % at 10 µM; 1.4% of 360,000 active; AID 602449;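 active = inhibition of 50% or more, scaled per plate between neutral and stimulator controls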;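 also: 0% = DMSO wells given calcium and 100% = 1 mM EGTA wells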
ADAM10 inh: inhibits human ADAM10. O14672. recombinant ADAM10, EDANS/DABCYL FRET peptide cleavage, 3 h. inhibition, % at 7 µM. 0.62% of 370,000 active;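 active = inhibition above a per-campaign cutoff equal to the mean of compounds falling between control-based bounds plus 3 SD, cut at about 20% in these data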;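 also: 0% = DMSO wells while the 100% control is not disclosed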
Target sequence (O14672 214-748 limits assumed): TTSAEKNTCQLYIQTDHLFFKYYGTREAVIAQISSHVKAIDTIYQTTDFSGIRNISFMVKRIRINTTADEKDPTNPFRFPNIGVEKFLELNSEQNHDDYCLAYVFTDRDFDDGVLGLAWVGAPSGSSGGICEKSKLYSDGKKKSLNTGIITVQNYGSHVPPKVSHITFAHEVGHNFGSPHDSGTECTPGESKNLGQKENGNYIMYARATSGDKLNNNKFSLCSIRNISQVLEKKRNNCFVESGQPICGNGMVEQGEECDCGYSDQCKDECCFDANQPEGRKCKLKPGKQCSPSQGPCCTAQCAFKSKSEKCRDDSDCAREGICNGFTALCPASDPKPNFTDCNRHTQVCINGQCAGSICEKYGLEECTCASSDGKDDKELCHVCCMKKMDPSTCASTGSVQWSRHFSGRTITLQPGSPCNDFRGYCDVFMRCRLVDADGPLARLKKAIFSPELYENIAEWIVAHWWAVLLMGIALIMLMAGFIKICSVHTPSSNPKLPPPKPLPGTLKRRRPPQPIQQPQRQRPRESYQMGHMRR
ADAM17 inh: ADAM17 inhibition, QFRET primary screen; 0.83% of 370,000 active; inhibition, % at 6.95 µM; recombinant ADAM17, EDANS/DABCYL FRET peptide cleavage;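 active = inhibition above the mean of compounds lying between control limits plus 3 SD, set per campaign, cut at about 8.5% in these data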;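 also: 0% = DMSO-only wells as the low control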
aDG glyco up: increases alpha dystroglycan glycosylation | Pro5-aDG cells, alpha-DG glycosylation AlphaScreen (IIH6); 0% Pro5, 100% B10-LARGE cell signal | activation, % at 10 µM | 0.22% of 360,000 active | AID 624168;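 active = activation of at least 8% versus controls, or a plate z-score of at least 8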;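 also: Pro5 are CHO cells carrying HIG-tagged alpha-DG that lacks glycosylation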
V-ATPase pH: regulators of yeast V-ATPase proton transport | S. cerevisiae, pHLuorin cytosolic pH fluorescence | response, % at 10 µM | 0.37% of 350,000 active | AID 504577; in the data active = response mostly above about 7.3%, no sharp cut-off; inactive = mostly below about 5.4%; also: actives read high
ADAM10 confirm: human ADAM10 inhibition, confirmation. 1% of 2,100 active. ADAM10 QFRET peptide cleavage, EDANS fluorescence. shares compounds with ADAM10 inh. inhibition, % at 6.95 µM;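 active = inhibition above about 20% chosen separately for each screening run, limit read from the data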;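 also: 0% = DMSO wells and 100% = marimastat wells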
ADAM17 counter: inhibits human ADAM17 in ADAM10 exosite counter-screen. shares compounds with ADAM10 inh. ADAM17 QFRET peptide cleavage, EDANS fluorescence. inhibition, % at 6.95 µM. 0.5% of 2,100 active. AID 743214;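 active = mean triplicate inhibition above the solvent-only control wells' mean plus 3 SD, cut at about 12% in these data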;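 also: 0% = DMSO wells and 100% = marimastat wells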
ADAM10 counter: inhibits human ADAM10 in ADAM17 exosite counter-screen | shares compounds with ADAM17 inh | AID 743256 | 47% of 2,900 active | inhibition, % at 6.95 µM | recombinant ADAM10, EDANS/DABCYL FRET peptide cleavage, 3 h;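 active = mean inhibition over the triplicate runs exceeds the activity threshold set in the earlier primary screen, cut at about 20% in these data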;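 also: 0% = DMSO wells and 100% = marimastat wells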
ADAM17 confirm: human ADAM17 inhibition, confirmation. recombinant ADAM17, EDANS/DABCYL QFRET peptide cleavage. inhibition, % at 6.95 µM. 65% of 2,900 active. shares compounds with ADAM17 inh;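 active = mean inhibition across replicates above the hit cutoff set in the primary screen, cut at about 8.5% in these data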;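 also: 0% = DMSO wells and 100% = marimastat wells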
* marks the source's active call; other numbers are inactive results; i = inactive; · = not tested or not shown.

SMILES	Lipid droplet	MPTP inh	ADAM10 inh	ADAM17 inh	aDG glyco up	V-ATPase pH	ADAM10 confirm	ADAM17 counter	ADAM10 counter	ADAM17 confirm
CN(C)c1ccc(NC(=O)/C=C/c2ccccc2Cl)cc1	-2	2	22*	12*	0	-5	4	0	-1	2
CCc1nc2ccc(C(=O)Nc3cccc(NS(C)(=O)=O)c3)cn2c1N(CC)Cc1cccc(Br)c1	·	2	36*	15*	0	·	9	3	23*	13*
CS(=O)c1ccccc1-c1nc(-c2cc(C(F)(F)F)cc(C(F)(F)F)c2)no1 (stereo unspecified)	·	-3	4	-1	0	8	·	·	·	·
COc1ccc(C=Nn2c(-c3ccc(F)cc3)n[nH]c2=S)c(OC)c1OC	·	·	-6	6	·	·	·	·	·	·
Cc1ccc(S(=O)(=O)N2CCOCC2)cc1NC(=O)COC(=O)CSc1ccc(Br)cc1C	-4	2	21*	13*	0	0	0	0	20*	11*
COC(=O)[C@]12C[C@H](CC(=O)N3CCCC3)C(=O)N(CCC3=CCCCC3)C1=C[C@H](C1CCCC1)O[C@@H]2C	·	·	-5	-5	·	·	·	·	·	·
O=C(CSc1nnc(-c2ccccc2)n1Cc1ccco1)Nc1ccc(OCc2ccccc2)cc1	·	·	37*	10.0*	·	·	5	0	21*	14*
C[C@H]1CN([C@@H](C)CO)C(=O)c2cccc(NS(=O)(=O)c3ccc(F)cc3)c2O[C@H]1CN(C)Cc1ccc(Cl)c(Cl)c1	·	-2	20*	9.2*	2	1	5	1	28*	15*
O=C1CCCN1c1ccc(S(=O)(=O)N2CCCCC2)cc1[N+](=O)[O-]	0	-1	-2	-3	0	-1	·	·	·	·
O=C(C1CCCN1S(=O)(=O)c1ccc(Br)s1)N1CCN(c2ccccc2)CC1 (stereo unspecified)	·	·	-6	-5	·	·	·	·	·	·
COc1ccc(Cl)cc1NC(=S)NCCc1c[nH]c2ccccc12	·	0	22*	10*	0	2	4	1	36*	21*
COc1ccc(S(=O)(=O)N(CC(=O)N2CCN(C)CC2)c2ccc(C)cc2)cc1Br	-2	-2	7	-4	1	6	·	·	·	·
COc1ccccc1-c1nnc(SC/C(O)=C(\C#N)c2nc3ccccc3[nH]2)n1C1CCCCC1	-45	7	28*	8.7*	0	3	1	0	6	5
COC(=O)C1CN(CCO)CCS(=O)(=O)N1Cc1cn(Cc2ccccc2Br)nn1 (stereo unspecified)	·	·	-1	-3	·	·	·	·	·	·
CN[C@H]1C[C@H]2c3[nH]c4c(-c5cccc(C)c5)cccc4c3CCN2C(=O)[C@H]1[C@H](C)O	·	·	-76	-27	·	·	·	·	·	·
Cc1cccc(NC(=O)COC(=O)c2ccc(C)c(S(=O)(=O)N3CCCCC3)c2)c1	·	1	3	6	1	-3	·	·	·	·
CCc1nc2ccc(C(=O)Nc3cccc(OC)c3)cn2c1N(CC)Cc1cccc(Br)c1	·	-2	22*	11*	1	·	12	3	27*	12*
CCN(CC)c1ccc(NC(=O)COC(=O)CSc2ccc(Br)cc2C)cc1	1	-2	26*	20*	0	-6	13	6	41*	23*
C#CCN(C[C@@H]1[C@@H](OC(=O)NCc2ccccc2F)[C@@H](OC(=O)NCc2ccccc2F)Cn2c(=O)ccc(=O)n21)S(=O)(=O)c1ccc(C)cc1	·	0	24*	9.4*	0	-1	6	1	22*	12*
CCN(CC)c1ccc(NC(=O)/C=C\c2ccccc2Cl)cc1	12	5	27*	14*	0	2	6	3	38*	19*
COc1ccc(C(=O)Nc2ccc(OCC(F)(F)C(F)F)c(C(F)(F)F)c2)cc1OC	·	1	26*	9.0*	3	2	3	0	52*	20*
O=C(CSc1nnc(-c2cccs2)n1Cc1ccco1)Nc1ccc(Oc2ccccc2)cc1	·	·	21*	8.7*	·	·	13	5	28*	14*
CCc1ccc(C2c3[nH]c4ccccc4c3CCN2C(=O)c2cc(C)nn2C)cc1 (stereo unspecified)	15	4	23*	13*	0	3	7	3	16	10*
COc1ccc2c(CC(=O)N[C@@H](Cc3ccccc3)C(=O)O)cc(=O)oc2c1C	-68	0	i	-442	0	1	·	·	·	·
O=C1CCCN1c1ccc(S(=O)(=O)Oc2cccc(Cl)c2)cc1[N+](=O)[O-]	·	-2	20*	9.7*	1	-1	3	1	5	5
SMILES	Lipid droplet	MPTP inh	ADAM10 inh	ADAM17 inh	aDG glyco up	V-ATPase pH	ADAM10 confirm	ADAM17 counter	ADAM10 counter	ADAM17 confirm
CCCCn1c(=N)n(CC(O)c2ccccc2)c2ccccc21 (stereo unspecified)	-6	1	3	-3	0	6	·	·	·	·
Cc1cccc(-n2cc(CN(C)Cc3nccn3C)c(-c3cccc(F)c3)n2)c1	-22	-2	24*	11*	0	0	3	1	12	10*
C[C@H]1[C@@H](NC(=O)c2ccc(Cl)c(C(F)(F)F)c2)CC[C@@]23CCCN2C(=O)CCC[C@@H]13	·	·	6	-1	·	·	·	·	·	·
O=C(/C=C/c1ccccc1[N+](=O)[O-])OCC(=O)c1ccccc1	-18	0	7	0	0	-2	·	·	·	·
Cc1cc(C)c(-c2cc(NC(=O)COC(=O)c3ccc(NC(=O)CC#N)cc3)n(-c3ccccc3)n2)cc1C	·	-2	-3	0	0	2	·	·	·	·
CC1(c2nnnn2Cc2ccccc2)CCCC(=O)N1Cc1cccs1 (stereo unspecified)	·	·	4	-4	·	·	·	·	·	·
Cc1ccc(S(=O)(=O)N(Cc2ccc(Cl)cc2)c2ccccc2C(=O)NCc2ccco2)cc1	-18	-1	22*	11*	0	0	6	2	19	12*
CC[C@H]1/C(=C/c2ccccc2)N2C(=O)C[C@H](c3ccccc3)N=C2N1C	·	·	-3	-4	·	·	·	·	·	·
Cc1cc(C)c(-c2cc(NC(=O)COC(=O)c3ccc(C#N)cc3)n(-c3ccccc3)n2)cc1C	16	5	23*	9.1*	0	5	15	4	22*	13*
